Results as given in ChEMBL document CHEMBL1629638, “Pyrosequencing using the single-nucleotide polymorphism protocol for rapid determination of TEM- and SHV-type extended-spectrum beta-lactamases in clinical isolates and identification of the novel beta-lactamase genes blaSHV-48, blaSHV-105, and blaTEM-155” (2009).
≈ marks a conversion by molar mass, not a printed value.

How the values were obtained:
Format in all cases: functional
Escherichia coli [1] = experiment: Antimicrobial activity against Escherichia coli DH5[alpha] isolate GC 7668 expressing bla SHV-48 gene by microdilution method in presence of clavulanic acid
Summary of the method: (§1)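 Broth microdilution MIC. Plates of serial antibiotic dilutions inoculated to 10^5 CFU/ml and incubated 18 to 22 h at 35°C in ambient air. MIC is the lowest concentration giving complete growth inhibition by unaided eye. The recombinant strains carry shotgun-cloned bla genes in pCLL2300.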

Escherichia coli [2] = experiment: Antimicrobial activity against Escherichia coli DH5[alpha] isolate GC 8128 expressing bla SHV-105 gene by microdilution method in presence of clavulanic acid; summary of the method: as §1
Escherichia coli [3] = experiment: Antimicrobial activity against Escherichia coli ATCC 25922 by microdilution method in presence of clavulanic acid; summary of the method: as §1
Escherichia coli [4] = experiment: Antimicrobial activity against Escherichia coli DH5[alpha] by microdilution method in presence of clavulanic acid; summary of the method: as §1
Escherichia coli [5] = experiment: Antimicrobial activity against Escherichia coli DH5[alpha] isolate GC 8130 expressing bla SHV-1 gene by microdilution method in presence of clavulanic acid; summary of the method: as §1
Escherichia coli [6] = experiment: Antimicrobial activity against Escherichia coli DH5[alpha] isolate GC 8133 expressing bla […] gene by microdilution method in presence of clavulanic acid; summary of the method: as §1
Escherichia coli [7] = experiment: Antimicrobial activity against Escherichia coli DH5[alpha] isolate GC 8133 expressing bla […] gene by microdilution method
Summary of the method: (§2)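 Recombinant strains carrying the cloned β-lactamase gene (shotgun cloned into pCLL2300, confirmed by standard sequencing) tested by broth microdilution. Serial antibiotic dilutions were inoculated to 10^5 CFU/ml and incubated 18 to 22 h at 35°C in ambient air. MIC was the lowest concentration completely inhibiting growth by unaided eye.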

Escherichia coli [8] = experiment: Antimicrobial activity against Escherichia coli DH5[alpha] isolate GC 7668 expressing bla SHV-48 gene by microdilution method
Summary of the method: (§3)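 Broth microdilution MIC. Plates with serial dilutions of each β-lactam inoculated to 10^5 CFU/ml, incubated 18 to 22 h at 35°C in ambient air. MIC = lowest concentration completely inhibiting growth by unaided eye. Strains carrying the novel β-lactamases are recombinants, with the genes shotgun cloned into pCLL2300.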

Escherichia coli [9] = experiment: Antimicrobial activity against Escherichia coli DH5[alpha] isolate GC 8130 expressing bla SHV-1 gene by microdilution method; summary of the method: as §3
Escherichia coli [10] = experiment: Antimicrobial activity against Escherichia coli DH5[alpha] by microdilution method; summary of the method: as §3
Escherichia coli [11] = experiment: Antimicrobial activity against Escherichia coli DH5[alpha] isolate GC 8128 expressing bla SHV-105 gene by microdilution method; summary of the method: as §2
Escherichia coli [12] = experiment: Antimicrobial activity against Escherichia coli ATCC 25922 by microdilution method; summary of the method: as §3
Escherichia coli [13] = experiment: Antimicrobial activity against Escherichia coli DH5[alpha] by Etest method
Escherichia coli [14] = experiment: Antimicrobial activity against Escherichia coli ATCC 25922 by Etest method in presence of clavulanic acid
Escherichia coli [15] = experiment: Antimicrobial activity against Escherichia coli DH5[alpha] isolate GC 8133 expressing bla […] gene by Etest method in presence of clavulanic acid
Escherichia coli [16] = experiment: Antimicrobial activity against Escherichia coli DH5[alpha] isolate GC 7668 expressing bla SHV-48 gene by Etest method
Escherichia coli [17] = experiment: Antimicrobial activity against Escherichia coli ATCC 25922 by Etest method
Escherichia coli [18] = experiment: Antimicrobial activity against Escherichia coli DH5[alpha] isolate GC 8128 expressing bla SHV-105 gene by Etest method in presence of clavulanic acid
Summary of the method: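 The blaSHV-105 gene was shotgun-cloned into vector pCLL2300, and the insert was confirmed by standard sequencing. The recombinant E. coli strain carrying it was tested against a β-lactam panel in Etest format.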

Escherichia coli [19] = experiment: Antimicrobial activity against Escherichia coli DH5[alpha] isolate GC 8130 expressing bla SHV-1 gene by Etest method in presence of clavulanic acid
Escherichia coli [20] = experiment: Antimicrobial activity against Escherichia coli DH5[alpha] isolate GC 8128 expressing bla SHV-105 gene by Etest method
Escherichia coli [21] = experiment: Antimicrobial activity against Escherichia coli DH5[alpha] isolate GC 8130 expressing bla SHV-1 gene by Etest method
Escherichia coli [22] = experiment: Antimicrobial activity against Escherichia coli DH5[alpha] isolate GC 8133 expressing bla […] gene by Etest method
Escherichia coli [23] = experiment: Antimicrobial activity against Escherichia coli DH5[alpha] by Etest method in presence of clavulanic acid
Escherichia coli [24] = experiment: Antimicrobial activity against Escherichia coli DH5[alpha] isolate GC 7668 expressing bla SHV-48 gene by Etest method in presence of clavulanic acid
Escherichia coli [25] = experiment: Antimicrobial activity against Escherichia coli ATCC 25922 by microdilution method in presence of Tazobactam; summary of the method: as §1
Escherichia coli [26] = experiment: Antimicrobial activity against Escherichia coli DH5[alpha] isolate GC 7668 expressing bla SHV-48 gene by microdilution method in presence of Tazobactam; summary of the method: as §1
Escherichia coli [27] = experiment: Antimicrobial activity against Escherichia coli DH5[alpha] isolate GC 8130 expressing bla SHV-1 gene by microdilution method in presence of Tazobactam; summary of the method: as §1
Escherichia coli [28] = experiment: Antimicrobial activity against Escherichia coli DH5[alpha] by microdilution method in presence of Tazobactam; summary of the method: as §1
Escherichia coli [29] = experiment: Antimicrobial activity against Escherichia coli DH5[alpha] isolate GC 8133 expressing bla […] gene by microdilution method in presence of Tazobactam; summary of the method: as §1
Escherichia coli [30] = experiment: Antimicrobial activity against Escherichia coli DH5[alpha] isolate GC 8128 expressing bla SHV-105 gene by microdilution method in presence of Tazobactam; summary of the method: as §1

Row | Compound | MIC (Escherichia coli [7]) [µg/mL] | MIC (Escherichia coli [8]) [µg/mL] | MIC (Escherichia coli [9]) [µg/mL] | MIC (Escherichia coli [10]) [µg/mL] | MIC (Escherichia coli [11]) [µg/mL] | MIC (Escherichia coli [12]) [µg/mL] | further results
1 | CC1(C)S[C@@H]2[C@H](NC(=O)[C@H](N)c3ccc(O)cc3)C(=O)N2[C@H]1C(=O)O [AMOXICILLIN] |  |  |  |  |  |  | MIC (Escherichia coli [1]): 32 µg/mL; MIC (Escherichia coli [2]): 16 µg/mL; MIC (Escherichia coli [3]): 8 µg/mL; MIC (Escherichia coli [4]): 8 µg/mL; MIC (Escherichia coli [5]): 16 µg/mL; MIC (Escherichia coli [6]): 32 µg/mL
2 | CC1(C)S[C@@H]2[C@H](NC(=O)[C@H](N)c3ccccc3)C(=O)N2[C@H]1C(=O)O [AMPICILLIN] | > 128 | > 128 | > 128 | 8 (≈ 22.9 µM) | > 128 | 4 (≈ 11.4 µM) | 
3 | C[C@H]1[C@H](NC(=O)/C(=N\OC(C)(C)C(=O)O)c2csc(N)n2)C(=O)N1S(=O)(=O)O [AZTREONAM] | > 128 | 0.5 (≈ 1.15 µM) | 0.25 (≈ 0.574 µM) | ≤ 0.125 | > 128 | 0.25 (≈ 0.574 µM) | 
4 | CO/N=C(\C(=O)N[C@@H]1C(=O)N2C(C(=O)[O-])=C(C[N+]3(C)CCCC3)CS[C@H]12)c1csc(N)n1 [CEFEPIME] | 128 (≈ 266 µM) | 0.5 (≈ 1.04 µM) |  | ≤ 0.125 | 16 (≈ 33.3 µM) | ≤ 0.125 | 
5 | CO/N=C(\C(=O)N[C@@H]1C(=O)N2C(C(=O)O)=C(COC(C)=O)CS[C@H]12)c1csc(N)n1 [CEFOTAXIME] | 32 (≈ 70.3 µM) | ≤ 0.125 | ≤ 0.125 | ≤ 0.125 | 128 (≈ 281 µM) | ≤ 0.125 | MIC (Escherichia coli [13]): < 0.25 µg/mL; MIC (Escherichia coli [14]): 0.047 µg/mL; MIC (Escherichia coli [15]): 0.023 µg/mL; MIC (Escherichia coli [16]): < 0.25 µg/mL; MIC (Escherichia coli [17]): < 0.25 µg/mL; MIC (Escherichia coli [18]): 0.032 µg/mL; MIC (Escherichia coli [19]): 0.023 µg/mL; MIC (Escherichia coli [20]): > 16 µg/mL; MIC (Escherichia coli [21]): < 0.25 µg/mL; MIC (Escherichia coli [22]): 2 µg/mL (≈ 4.39 µM); MIC (Escherichia coli [23]): 0.023 µg/mL; MIC (Escherichia coli [24]): 0.023 µg/mL
6 | CO[C@@]1(NC(=O)Cc2cccs2)C(=O)N2C(C(=O)O)=C(COC(N)=O)CS[C@@H]21 [CEFOXITIN] | 8 (≈ 18.7 µM) | 4 (≈ 9.36 µM) | 16 (≈ 37.4 µM) | 8 (≈ 18.7 µM) | 8 (≈ 18.7 µM) | 4 (≈ 9.36 µM) | 
7 | CC(C)(O/N=C(\C(=O)N[C@@H]1C(=O)N2C(C(=O)[O-])=C(C[n+]3ccccc3)CS[C@H]12)c1csc(N)n1)C(=O)O [CEFTAZIDIME] | > 128 | 1 (≈ 1.83 µM) | 0.5 (≈ 0.915 µM) | 0.25 (≈ 0.457 µM) | > 128 | 0.25 (≈ 0.457 µM) | MIC (Escherichia coli [13]): < 0.5 µg/mL; MIC (Escherichia coli [14]): 0.125 µg/mL; MIC (Escherichia coli [15]): 0.5 µg/mL; MIC (Escherichia coli [16]): < 0.5 µg/mL; MIC (Escherichia coli [17]): < 0.5 µg/mL; MIC (Escherichia coli [18]): 0.25 µg/mL; MIC (Escherichia coli [19]): 0.125 µg/mL; MIC (Escherichia coli [20]): > 32 µg/mL; MIC (Escherichia coli [21]): < 0.5 µg/mL; MIC (Escherichia coli [22]): > 32 µg/mL; MIC (Escherichia coli [23]): 0.094 µg/mL; MIC (Escherichia coli [24]): 0.125 µg/mL
8 | CO/N=C(\C(=O)N[C@@H]1C(=O)N2C(C(=O)O)=C(COC(N)=O)CS[C@H]12)c1ccco1 [CEFUROXIME] | 64 (≈ 151 µM) | ≤ 0.125 | 0.25 (≈ 0.589 µM) | ≤ 0.125 | 128 (≈ 302 µM) | ≤ 0.125 | 
9 | C[C@@H](O)[C@H]1C(=O)N2C(C(=O)O)=C(SCCNC=N)C[C@H]12 [IMIPENEM ANHYDROUS] | 0.25 (≈ 0.835 µM) | 0.25 (≈ 0.835 µM) |  | 0.25 (≈ 0.835 µM) |  | ≤ 0.125 | 
10 | CCN1CCN(C(=O)N[C@@H](C(=O)N[C@@H]2C(=O)N3[C@@H]2SC(C)(C)[C@@H]3C(=O)O)c2ccccc2)C(=O)C1=O [PIPERACILLIN] | > 128 | > 128 | 64 (≈ 124 µM) | 0.5 (≈ 0.966 µM) | > 128 | 2 (≈ 3.86 µM) | MIC (Escherichia coli [25]): 2 µg/mL; MIC (Escherichia coli [26]): > 128 µg/mL; MIC (Escherichia coli [27]): 1 µg/mL; MIC (Escherichia coli [28]): 0.5 µg/mL; MIC (Escherichia coli [29]): 2 µg/mL; MIC (Escherichia coli [30]): 1 µg/mL
